Results reported in PubChem BioAssay AID2292 (The Scripps Research Institute Molecular Screening Center, 2010).
Some of the results follow. Values without a mark were called inactive. Activity calls are given as the source filed them.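 How the source made its calls: active means mean inhibition across replicates above a set limit taken from the earlier primary screen (cut at about 28% in these data); inactive means the rest.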

The molecules below were run on Epstein-Barr virus nuclear antigen 1 (EBNA-1) DNA-binding domain, Human herpesvirus 4 (assay: EBNA-1 DNA-binding inhibitors, retest, confirmation, biochemical, fluorescence polarization, triplicate (AID 2292;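 further: plate controls were EBNA-1 protein with DMSO for no effect and wells lacking EBNA-1 for full effect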)). Conditions: Recombinant EBNA-1 DBD, Cy5-DNA fluorescence polarization; at 14.8 µM; hits give high values.
Procedure, shortened: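 Test system: E. coli-made EBNA-1 DBD, residues 448-610. Compound dosing: one dose, 14.8 µM. Reagent: 10 nM Cy5 DNA hairpin. Detection: fluorescence polarization, excitation 620 nm, emission 688 nm. Repeats: each compound tested in triplicate. Schedule: Protein-probe premix 30 min, compound exposure 1 h, room temperature. Medium: Tris-NaCl buffer, pH 7.4.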
Work on `COc1ccc(CCNC(=S)N2CCN(S(=O)(=O)c3ccc(F)cc3)CC2)cc1` yielded an inhibition of 3.15%. For `CCOc1ccc(NC(=O)c2ccc(NC(=O)COC(=O)c3ccc(NC(=O)CC#N)cc3)cc2)cc1`, the inhibition was 3.81%. `CCOc1[nH]n(-c2ccc(Cl)cc2)c(=O)c1C=Nc1ccc(O)cc1` was tested, and the inhibition was -11.1%. For `COc1ccc(-c2nonc2NC(=O)c2oc3ccc(F)cc3c2C)cc1OC`, the inhibition was 58.1% (active). For `CCOc1ccc(OCC)c(NC(=O)C(NS(=O)(=O)c2ccc3c(c2)oc(=O)n3C)C(C)C)c1` (centres undefined), the inhibition was 62.8% (active). For `O=C(Nc1ccc2ccccc2c1)Nc1ccc2snnc2c1`, the inhibition was 142% (active). In the case of `Nc1ccc(S(=O)(=O)Nc2nccc(/C=C/c3ccc(Br)s3)n2)cc1`, the inhibition is reported as 8.99%. With `COc1ccc(C(=O)CSc2nnc(NC(=O)C3CC(=O)N(c4cccc(OC)c4)C3)s2)cc1` (centres undefined) the inhibition was 52.3% (active). For `COc1ccc(C(=O)Nc2cccc(NC(=O)c3ccc(OC)cc3OC)n2)c(OC)c1`, the inhibition was 31.9% (active). Work on `Cc1cccc(N(CC(=O)Nc2ccc(-c3nc4ccc(C)cc4s3)cc2)S(C)(=O)=O)c1` yielded an inhibition of 12.2%. With `Cc1ccc(O)c(/C=N/NC(=O)COc2ccc3c(C)cc(=O)oc3c2)c1` the inhibition was -12.4%. For `CCOc1cccc(NC(=O)Cn2nc(-c3ccc4c(c3)OCCO4)ccc2=O)c1`, the inhibition was 64.7% (active). `Cc1[nH]n(C(N)=S)c(=O)c1N=Nc1ccc(Cl)cc1Cl` was tested, and the inhibition was -9.96%. `CCOc1ccc(C(=O)NC(=S)Nc2ccc(NC(=O)C(C)C)cc2)cc1[N+](=O)[O-]` was tested, and the inhibition was 55.5% (active).
